Unmarked numbers belong to inactive results. Records with an inconclusive call do not appear. Activity calls are given as the source filed them.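 How the source made its calls, unless noted: active means RAM network inhibition above 8.4% in each of two replicates, 3 SD over the compound average; inconclusive means above 8.4% inhibition in only one replicate; inactive means 8.4% inhibition or less in each replicate.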
Experiments:
[1] = OD615 S. cerevisiae growth inhibition, permissive medium, pilot counter-assay, permissive growth control for S. cerevisiae lifespan shortening project (AID 705;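 active means growth inhibition above 25% in both replicates, a cutoff set 3 SD above the mean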); conditions: OD615, 24 h, at 10 µM, active compounds read high
Method in brief: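 System: S. cerevisiae with engineered DeaD lifespan system / Measured by: absorbance (optical density) at 615 nm / Read-out: reduction in yeast growth (OD615) / Times: 4 h cell pre-growth, 24 h exposure at 30 °C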

[2] = Restrictive medium S. cerevisiae growth inhibition, OD615, pilot screen of yeast lifespan reduction project, restrictive growth control (AID 706;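 active means growth inhibition above a set limit, 3 SD over mean compound inhibition, in both replicates, cut at about 43% in these data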;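 further: modified DeaD lifespan yeast strain shifted to restrictive glucose medium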); conditions: OD615, 48 h, at 10 µM, active compounds read high
Method in brief: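 System: Engineered S. cerevisiae DeaD strain | Buffer or medium: Glucose-based CSMM-D restrictive medium | Schedule: 4 h pre-incubation, 48 h exposure at 30 °C | Technique: Optical density at 615 nm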

[3] = viability gain of MRP-1-high H69AR cells under doxorubicin, pilot screen, MRP-1 activator project, CellTiter-Glo, duplicate (AID 807;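 active means viability increase at or above a cutoff of the median across tested compounds plus 3 SD, cut at about 8.5% in these data, passing the limit was not always enough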;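 further: compound pretreatment 18-22 h then 72 h combined with doxorubicin; 0% = doxorubicin alone and 100% = vehicle without doxorubicin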); conditions: H69AR viability with doxorubicin, CellTiter-Glo luminescence; at 10 µM; active compounds read high
[4] = growth suppression of beta-catenin knockout HCT116, pilot screen, human colon tumor cells (AID 823;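 active means cell viability at or below a set limit in both duplicate runs, the limit being the all-compound median minus 4 SD, cut at about 23% in these data, passing the limit was not always enough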;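 further: 0% = wells killed by 20 µM Hyamine and 100% = untreated DMSO cell wells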); conditions: CellTiter-Glo, 60 h, at 10 µM, active compounds read low
[5] = growth suppression of PTEN-deleted HCT116, pilot screen, cell-based, HCT116 clonal line, CellTiter-Glo (AID 824;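 active means viability at or below 27.92% in each of two runs, the all-compound median minus 4 SD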;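 further: 0% = 20 µM Hyamine control and 100% = vehicle cell control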); conditions: 60 h, at 10 µM, active compounds read low
[6] = inhibitors of the yeast RAM network, pilot screen, dse1pr::URA3 reporter, 5-FOA selection (AID 869;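 active means inhibition over a set limit, the all-compound mean plus 3 SD, in both replicate runs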;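 further: 0% = DMSO wells with no growth and 100% = 10 µM 1-NA-PP1 with full growth; RAM network block rescues cells from 5-FOA so hits raise OD615 growth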); conditions: S. cerevisiae dse1pr::URA3 5-FOA growth, OD615, 2 d; at 10 µM; active compounds read high; strain carries analog-sensitive mutant Cbk1 kinase
[7] = RAM signaling pathway blockade in yeast – S. cerevisiae, Pdr1DBD-CYC8 efflux-inhibited sensitized strain, primary screen (AID 1298);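 further: 0% = DMSO untreated cells without growth and 100% = 10 µM 1-NA-PP1 full growth; higher means more yeast growth rescued from 5-FOA killing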; conditions: S. cerevisiae cbk1-as DSE1-URA3 strain, 5-FOA growth OD615, 2 d; at 50 µM; active compounds read high

SMILES	growth inhibition [1] [%]	growth inhibition [2]	viability increase [3] [%]	viability [4] [%]	viability [5] [%]	inhibition [6] [%]	RAM network inhibition [7] [%]
CNC(=O)c1c(NC(=O)c2nc3ccccc3s2)sc2c1CCC2	1.6	-6.17%	-3.81	67.5	61	0.625	5.05
O=C(Cn1cc2c(n1)CCCC2)NCCCN1CCCC1	-3.79	4.09%	0.07	105	99.3	-0.37	1.62
COc1cccc(-c2csc(NC(=O)C3CC3)n2)c1	1.37	13.5%	4.92	96.6	91.5	-0.98	1.49
CC(=O)C1=C(C)NC(SCC(=O)c2ccccc2)=C(C#N)C1c1ccco1 (configuration not stated)	-3.25	21.2%	-6.35	55	56	1.5	3.37
CC1CCCCN1Cc1nc2c(c(=O)n(C)c(=O)n2C)n1Cc1cccc2ccccc12 (configuration not stated)	-4.17	-4.83%	-0.2	94.2	89	1.91	2.8
CCOc1ccc(C2C(C(=O)Nc3ccc(F)cc3)=C(C)Nc3nc(CCCO)nn32)cc1 (configuration not stated)	-12.5	12.8%	-0.6	96.6	91.5	0.87	1.21
CCOC(=O)N1CCC(NC(=O)CSCc2nc(-c3sccc3C)oc2C)CC1	-9.01	-10.5%	-1.24	90	83.5	1.34	6.2
O=C(NCc1ccccn1)C1CC(=O)N(C2CCCC2)C1 (configuration not stated)	-5.27	4.21%	1.73	103	96.9	1.5	2.33
CCC(=O)c1cc2c(cc1NC(=O)c1cccs1)OCCO2	-5.85	-7.54%	-6.83	69.2	75.2	1.38	9.21
Cc1nc2sc(C(c3cccs3)N3CCN(c4cccc(Cl)c4)CC3)c(O)n2n1 (configuration not stated)	-5.61	2.47%	2.07	93.7	83.5	2.32	5.45
c1ccc(Nc2nc(N3CCOCC3)nc(N3CCOCC3)n2)cc1	5.75	6.58%	-6.19	67.9	67.2	0.65	1.44
Cc1cc(NC(=O)c2cc(-c3cccs3)nc3ccccc23)no1	3.04	-5.12%	-6.62	29.3	30.9	2.11	8.27
CC(=O)Nc1nc2cc3c(cc2s1)OCO3	-3.77	-8.01%	-1.9	96.4	91.9	1.81	5.55
CC(c1cccnc1)N(CCN(C)C)C(=O)Nc1ccc(Cl)c(Cl)c1 (configuration not stated)	-5.64	-0.46%	-3.34	88.9	84.4	1.33	5.39
O=C(Nc1ccc(N2CCCC2)c(Cl)c1)c1ccc(Br)o1	3.44	17%	-4.13	78.2	79.2	0.885	3.68
CC(=O)c1cc(Cc2csc(C(C)=O)c2)cs1	-9.93	-5.34%	-2.14	100	100	1.38	3.88
Cc1onc(-c2ccccc2)c1C(=O)N1CCN(C/C=C/c2ccccc2)CC1	-2.69	5.24%	-5.02	78.9	75.6	2.72	3.92
COc1cc(C)c(C)cc1S(=O)(=O)N1CCN(Cc2ccccc2)CC1	9.11	-12.5%	-3.89	96.3	93.5	0.025	5

SMILES	growth inhibition [1] [%]	growth inhibition [2]	viability increase [3] [%]	viability [4] [%]	viability [5] [%]	inhibition [6] [%]	RAM network inhibition [7] [%]
O=C(Cn1c(NCCCO)nc2ccccc21)c1cccs1	-5.45	-2.54%	-1.98	110	91.7	2.46	0.62
Cc1ccc(SCCNC(=O)C(CO)(CO)CO)cc1	2.57	-1.61%	-0.51	101	98.7	0.935	0.52
Cc1ccc(C)c(-n2nnnc2SCC(=O)Nc2cccc(-c3nnc4n3CCCCC4)c2)c1	12.3	54.4% (active)	-0.74	97.7	90.9	1.77	6.57
COC(=O)C1CCN(C(c2ccc(OC)c(OC)c2)c2sc3nc(C)nn3c2O)CC1 (configuration not stated)	7.23	4.6%	0.34	109	96.9	-1.08	2.68
Cc1ccc(-n2c(SCC(N)=O)nc3c([nH]c4ccccc43)c2=O)cc1	-15.5	-5.78%	-2.14	91.3	87.5	0.24	-0.05
CCN1CCN(C(=O)C2CCN(S(=O)(=O)c3cccc4cccnc34)CC2)CC1	-6.23	2.11%	-0.43	108	96.3	2.33	0.98
O=C(CCn1c(=O)sc2ccccc21)NCCN1CCOCC1	-3.08	-14.8%	-1.01	101	106	1.49	1.56
Cc1ccc2c(c1)-c1c(cnn1CC(=O)N1CCCN(Cc3ccccc3F)C1)CO2	-0.225	-1.89%	-2.83	88.9	93.1	1	1.9
CCOC(=O)Cc1csc(NC(=O)CN2C(=O)c3ccccc3S2(=O)=O)n1	-8.36	-15%	-2.2	96.9	101	3.63	5.65
Cc1ccc(NC(=O)C2C3C=CC4(CN(Cc5cccnc5)C(=O)C24)O3)cc1F (configuration not stated)	-0.35	-0.595%	-1.71	96.7	97.2	0.345	9.57
O=C(c1cc(-c2cccs2)on1)N1CCCc2ccccc21	-2.66	-4.53%	-3.09	103	103	2.58	-0.52
COc1ccc(N=C(N(C)C)P(=O)(N(C)C)N(C)C)cc1	-5.46	0.105%	-1.44	103	98.4	0.22	6.63
CC(C)NS(=O)(=O)c1ccc(NC(=O)c2cccnc2)cc1	-12.7	-17.3%	-0.51	112	97.1	1.95	1.31
CCOC(=O)c1ccc(N=c2sc(C(=O)OC)cc(=O)n2CCCN2CCOCC2)cc1	-4.99	-3.88%	-8.16	57.4	52.6	2.12	2.6
COc1ccccc1CCNC(=O)c1cnn2c(C(F)F)cc(C)nc12	-0.75	11.3%	-0.37	103	97.7	-0.1	4.32
CCCC(=O)NCCCc1nc2ccccc2n1CC	-7.75	0.985%	0.81	100	101	-0.16	0.58
O=C(c1cc2ccccn2n1)N1CCCC1	-5.76	-2.7%	-1.17	103	100	1.79	6.63
O=C1c2ccccc2C(=O)N1CCCc1nc2ccccc2c(=O)n1-c1cccnc1	-1.63	7.23%	-3.29	93.1	90.8	2.07	2.78

From PubChem BioAssay
